# Compound activity from PubChem BioAssay.
# Hits are enriched below; roughly 2.2% of the tested compounds scored in any of these assays.
# NR2E3 ag-1: NR2E3 agonists in two-hybrid cells, primary screen, cell-based, luminescence, CHO-S, Gal4-NCOR/VP16-NR2E3. Photoreceptor-specific nuclear receptor (Homo sapiens), Q9Y5X4. luciferase. inhibition of corepressor binding, % at 3.98 µM. hit rate 0.35% among 360,000. AID 602229, 2012;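 active = inhibition above the mean of all tested compounds plus 3 SD, cut at about 70% in these data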;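 note: 0% = DMSO with NR2E3 transfected cells and 100% = cells lacking NR2E3 construct; higher means lower luciferase signal from less NR2E3 corepressor binding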
# NR2E3 ag-2: inhibitors of NR2E3-RetCOR corepressor binding, primary screen, NR2E3 agonist project, biochemical, TR-FRET, GST-NR2E3, biotin-RetCOR; 1536-well; AID 2300, 2010; hit rate 0.12% among 320,000; inhibition of corepressor binding, % at 4.78 µM; Photoreceptor-specific nuclear receptor (Homo sapiens), Q9Y5X4;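 active = percent inhibition above the cutoff of mean plus 3 SD of all tested compounds, set per screening campaign, cut at about 20% in these data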;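 note: 0% = DMSO wells and 100% = biotin wells as full block of FRET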
#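 System: GST-tagged NR2E3 plus biotinylated RetCOR corepressor; Buffer or medium: pH 7.5 Tris-based buffer; Probe or stimulus: RetCOR corepressor, biotinylated, 7 nM; Doses: compound at 4.8 µM, single dose; Schedule: 5 h incubation at 4 °C; Technique: time-resolved FRET; Evaluation: percent inhibition of TR-FRET ratio; Replication: one well per compound, singlicate testing.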
# GalR3 antag: GalR3 antagonists in HEK293 cells, primary screen, cell-based, fluorescence readout; HEK293 GalR3-CNG cAMP membrane potential fluorescence; galR3 body fused to GalR1 C-terminus; inhibition, % at 3 µM; hit rate 0.44% among 360,000;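 active = inhibition above the screen-wide average plus 3 SD, cut at about 13% in these data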;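 note: forskolin and galanin both at EC90 stimulate the cells; cAMP rise reported by CNG channel membrane potential dye signal; 0% = forskolin plus galanin with DMSO and 100% = forskolin alone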
# Target sequence (O60755 1-299 limits assumed): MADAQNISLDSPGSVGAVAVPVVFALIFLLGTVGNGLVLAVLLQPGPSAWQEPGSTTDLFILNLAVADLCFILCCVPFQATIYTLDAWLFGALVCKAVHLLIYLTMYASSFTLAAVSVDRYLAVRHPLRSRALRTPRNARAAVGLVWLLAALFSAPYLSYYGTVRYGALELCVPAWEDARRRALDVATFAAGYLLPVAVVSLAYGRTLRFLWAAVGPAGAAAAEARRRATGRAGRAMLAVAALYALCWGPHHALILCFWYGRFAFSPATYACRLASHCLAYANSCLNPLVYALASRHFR
# SMARCA2 act: SMARCA2 (BRM) function activators, primary screen, cell-based, luminescence, high throughput; hit rate 1% among 370,000; MG213 cells, MMTV-luciferase reporter, dexamethasone, overnight; activation, % at 9.1 µM; AID 652017, 2013; in the data active = activation above about 7.8%;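 note: 0% = vehicle wells and 100% = reference activator wells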
# COUP-TFII inh: NR2F2 transcriptional activity inhibitors, primary screen, cell-based, luciferase reporter, HEK293T, luminescence; hit rate 0.7% among 370,000; inhibition, % at 8.6 µM; COUP transcription factor 2 (Homo sapiens), P24468; HEK293T NGFI-A luciferase reporter;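 active = inhibition above a per-plate cutoff, mean inhibition of test wells between control levels plus 3 SD, cut at about 38% in these data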;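 note: cells cotransfected with COUP-TFII expression vector driving the NGFI-A reporter; 0% = median of COUP-TF2 test wells and 100% = reporter-only cells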
# Target sequence (P24468 whole entry, looked up): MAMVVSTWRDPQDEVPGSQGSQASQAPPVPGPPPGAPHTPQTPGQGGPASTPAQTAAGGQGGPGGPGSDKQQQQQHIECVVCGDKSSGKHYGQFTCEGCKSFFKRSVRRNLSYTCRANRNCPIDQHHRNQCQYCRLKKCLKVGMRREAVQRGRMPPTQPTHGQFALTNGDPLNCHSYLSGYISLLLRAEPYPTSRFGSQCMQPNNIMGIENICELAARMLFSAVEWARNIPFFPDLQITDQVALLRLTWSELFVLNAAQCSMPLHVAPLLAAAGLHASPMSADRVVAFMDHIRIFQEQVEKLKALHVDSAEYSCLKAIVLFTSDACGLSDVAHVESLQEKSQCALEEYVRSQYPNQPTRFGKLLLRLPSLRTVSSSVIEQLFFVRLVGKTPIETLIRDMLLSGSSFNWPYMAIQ
# VP16 Luc counter: Gal4-VP16 luciferase reporter inhibitors, counter-screen for COUP-TFII antagonist project, cell-based, luminescence, HEK293; shares compounds with COUP-TFII inh; inhibition, % at 8.5 µM; hit rate 25% among 2,500; AID 687007, 2013; in the data active = inhibition above about 13%
# NR2F2 inh conf: NR2F2 transcriptional activity inhibitors, confirmation, cell-based, luciferase reporter, HEK293, triplicate; AID 687008, 2013; hit rate 45% among 2,500; HEK293 NGFI-A luciferase reporter, luminescence; shares compounds with COUP-TFII inh; inhibition, % at 8.5 µM;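 active = mean inhibition over three repeats above a set limit taken from the earlier primary screen, cut at about 38% in these data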;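 note: 100% = cells given the luciferase reporter alone without the COUP-TF2 vector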
# * hit, by the source's call; nt = no result shown.
SMILES,NR2E3 ag-1,NR2E3 ag-2,GalR3 antag,SMARCA2 act,COUP-TFII inh,VP16 Luc counter,NR2F2 inh conf
COc1ccc(S[C@]2(C(=O)N3CCN(c4ncccn4)CC3)CC(=O)N[C@@H]2c2ccc(OC)cc2)cc1,nt,nt,nt,-2,5,nt,nt
O=C(/C=C(\Nc1ccc(F)cc1)c1ccccc1)c1ccccc1,nt,nt,1,3,-18,nt,nt
Cc1ccc2nc(NC(=O)CSCC(=O)OCC(=O)c3ccccc3)sc2c1,31,0,-6,-16,77*,79*,59*
Cc1ccc(C(C)C)c(OCc2ccc(C(=O)N/N=C/c3ccc(C(=O)O)cc3)cc2)c1,-46,5,-6,-8,40*,24*,8
CC(=O)c1ccc(S(=O)(=O)N2CCN(CCOc3ccc(Br)cc3)CC2)cc1,29,-2,-6,-6,63*,9,50*
COc1ccc(C2CC2/C(=N/O)c2ccccn2)cc1 (stereo not drawn),-28,3,-5,0,-17,nt,nt
COC(=O)[C@H](Cc1ccccc1)N1C[C@@H](N2CCC[C@H]2C)CS1(=O)=O,nt,nt,-2,1,11,nt,nt
Cc1ccccc1C(=O)N1CCN(c2ccc(NC(=O)c3ccc4c(c3)OCCO4)cc2)CC1,13,3,0,-7,68*,10,58*
CCOC(=O)/C(=N\Nc1ccccc1Cl)N1CC(C)OC(C)C1 (stereo not drawn),0,0,-5,-1,4,nt,nt
Cc1nccn1CCOc1ccccc1Cl,2,nt,5,-3,68*,2,8
O=C1CCC[C@H]2C[C@H](NCc3cccc(I)c3)CC[C@]23CCCN13,nt,nt,nt,nt,10,nt,nt
Cc1ccc(CN2CCCCC(NC(=O)c3ccc(F)c(F)c3)C2=O)cc1 (stereo not drawn),nt,nt,nt,-4,1,nt,nt
Cc1ccc(S(=O)(=O)NCc2ccccc2)s1,-45,0,-5,5,10,nt,nt
O=C(CSc1nc2sc3c(c2c(=O)n1-c1ccc(Cl)cc1)CCC3)Nc1ccc(C(=O)O)cc1,nt,nt,nt,-2,24,nt,nt
Cc1nn(Cc2ccc(Cl)cc2)c(C)c1NC(=O)c1cc(C(C)C)on1,36,1,-8,-4,44*,4,22
CN[C@H]1C[C@H]2c3cc(-c4ccc5c(c4)OCO5)ccc3CCN2C[C@H]1[C@H](C)O,nt,nt,nt,-1,-10,nt,nt
CCCOc1ccc(C(=O)Nc2ccc(S(=O)(=O)NC3=NCCCCC3)cc2)cc1,9,-1,-4,-4,43*,-3,10
C=CCN(C(=O)CSc1nc2[nH]ncc2c(=O)n1-c1ccccc1OC)c1ccccc1,-22,6,-3,-3,42*,-6,-3
O=C(c1ccc(Cl)c(Cl)c1)N1CCN(c2ccnc3cc(Cl)ccc23)CC1,nt,nt,nt,nt,54*,10,22
COc1cccc(C(=O)NCC2(c3ccccc3)CCCC2)c1OC,4,-1,0,0,45*,-8,17
CCN(CC)c1nc(C=Cc2ccc(N(C)C)cc2)c2nccnc2n1,-10,nt,-4,-6,88*,-12,-4
O=[N+]([O-])c1cccc2[nH]c(CNc3nc(N4CCOCC4)nc4c3ncn4-c3ccsc3)nc12,nt,nt,nt,nt,67*,25*,41*
CCC[C@H]1[C@@H](NC(=O)c2cccnc2)CC[C@@]23CCCN2C(=O)CCC[C@@H]13,nt,nt,nt,nt,0,nt,nt
Cc1cc(C(=O)COC(=O)C2=COCCO2)c(C)n1-c1ccccc1,1,nt,-5,-7,65*,16*,74*
O=C(Nc1ccc(OCc2ccccc2Cl)cc1)c1cccnc1,33,0,-10,-9,38*,-4,11
SMILES,NR2E3 ag-1,NR2E3 ag-2,GalR3 antag,SMARCA2 act,COUP-TFII inh,VP16 Luc counter,NR2F2 inh conf
CCCC[C@H]1C2CC(OC(=O)Nc3cccc(F)c3)C(C2)[C@H]2CCCCN21 (stereo partly drawn),nt,nt,nt,6,15,nt,nt
O=C(Nc1nc2ncccn2c1-c1ccc(C(F)(F)F)cc1)C1CC1,nt,nt,nt,-4,-15,nt,nt
Cc1ccc(C)c(N2CCN(C(=O)CCS(=O)(=O)c3ccc4c(c3)NC(=O)CO4)CC2)c1,20,1,-9,-3,42*,5,23
CCOC(=O)C1CCCCN1C(=O)CCc1c(C)nc2cc(-c3ccccc3)nn2c1C (stereo not drawn),-9,3,-4,-10,52*,-13,20
COC(=O)[C@]12C[C@H](CC(=O)NCCCCc3ccccc3)C(=O)N(CCc3ccc(OC)c(OC)c3)C1=C[C@H](C(C)(C)C)O[C@@H]2C,nt,nt,nt,-5,10,nt,nt
O=C(NCc1cccc(Cl)c1)c1cccc2c(-c3cccnc3)coc12,46,nt,-4,-6,42*,-2,4
COc1ccc(C2OCCNC3C2C(=O)N(Cc2ccc(OC)cc2OC)C3Cc2ccccc2)cc1 (stereo not drawn),nt,nt,nt,nt,8,nt,nt
COc1ccc(Cn2ccc3ccc(-c4ccc5ccn(Cc6ccc(F)cc6)c5c4)cc32)cc1,nt,nt,nt,0,2,nt,nt
COc1ccc(N=C(N)NC(=O)OCc2ccccc2)cc1,nt,nt,nt,-1,-20,nt,nt
NS(=O)(=O)c1cccc(NS(=O)(=O)c2cccc(C(F)(F)F)c2)c1,2,-2,5,-3,43*,3,3
COc1ccc([N+](=O)[O-])cc1NC(=S)NC(NC(=O)C(c1ccccc1)c1ccccc1)C(Cl)(Cl)Cl (stereo not drawn),12,-1,-6,-8,41*,0,13
Cc1ccccc1NC(=O)OC1CCC12CCC(c1ccccc1)CC2 (stereo not drawn),nt,nt,nt,-4,-5,nt,nt
COc1cccc(NC(=O)CSc2nnc(-c3cc(C)n(-c4ccccc4)c3C)o2)c1,22,-1,0,-5,68*,30*,70*
Oc1ccc(CNc2cccnc2)c2cccnc12,nt,nt,nt,nt,-13,nt,nt
COc1ccccc1N(C)S(=O)(=O)c1ccc(C(=O)Nc2cccc(S(=O)(=O)N3CCOCC3)c2)cc1,-2,nt,0,-4,50*,4,26
CC(C)N1CCCCC(NC(=O)c2ccc(Cl)cc2Cl)C1=O (stereo not drawn),nt,nt,nt,-2,-12,nt,nt
C=CCN1[C@H](CO)[C@H](c2ccccc2)[C@@H]1C#N,nt,nt,nt,-3,-9,nt,nt
